Measured values as given in ChEMBL document CHEMBL5260840 (J Med Chem, 2019).
Calls of active or inactive are those of the source. No cut-off for these calls is given here.

Legend:
[1] = target: T1, von Hippel-Lindau disease tumor suppressor/Bromodomain-containing protein 9 (Homo sapiens) (UniProt Q9H8M2+P40337); experiment: PROTAC activity at VHL/BRD9 in human Ri-1 cells assessed as remaining BRD9 protein level at 100 nM incubated for 8 hrs by Western blot analysis relative to control; type: cell-based
Method in brief: (§1)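 Ri-1 cells exposed to compound for the stated time before harvest; BRD9, BRD7 and β-actin measured by Western blot, band intensities quantified and set against DMSO-treated control.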

[2] = target: T1, von Hippel-Lindau disease tumor suppressor/Bromodomain-containing protein 9 (Homo sapiens); experiment: PROTAC activity at VHL/BRD9 in human Ri-1 cells assessed as remaining BRD9 protein level at 100 nM incubated for 24 hrs by Western blot analysis relative to control; type: cell-based; method in brief: as §1
[3] = target: T1, von Hippel-Lindau disease tumor suppressor/Bromodomain-containing protein 9 (Homo sapiens); experiment: PROTAC activity at VHL/BRD9 in human Ri-1 cells assessed as remaining BRD9 protein level at 10 nM incubated for 1 hrs by Western blot analysis relative to control; type: cell-based; method in brief: as §1
[4] = target: T2, von Hippel-Lindau disease tumor suppressor/Bromodomain-containing protein 7 (Homo sapiens) (UniProt Q9NPI1+P40337); experiment: PROTAC activity at VHL/BRD7 in human Ri-1 cells assessed as remaining BRD7 protein level at 10 nM incubated for 4 hrs by Western blot analysis relative to control; type: cell-based
[5] = target: T1, von Hippel-Lindau disease tumor suppressor/Bromodomain-containing protein 9 (Homo sapiens); experiment: PROTAC activity at VHL/BRD9 in human Ri-1 cells assessed as BRD9 protein degradation at 100 nM incubated for 4 hrs by MS proteomics analysis; type: cell-based
Method in brief: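 RI-1 cells treated in triplicate with compound (100 nM) or DMSO for 4 h; whole-cell proteome quantified by MS (6273 proteins), fold change versus control with t-test P-values.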

[6] = target: T1, von Hippel-Lindau disease tumor suppressor/Bromodomain-containing protein 9 (Homo sapiens); experiment: PROTAC activity at VHL/BRD9 in human Ri-1 cells assessed as remaining BRD9 protein level at 1 uM incubated for 2 hrs by Western blot analysis relative to control; type: cell-based; method in brief: as §1
[7] = target: T2, von Hippel-Lindau disease tumor suppressor/Bromodomain-containing protein 7 (Homo sapiens); experiment: PROTAC activity at VHL/BRD7 in human Ri-1 cells assessed as remaining BRD7 protein level at 10 nM incubated for 1 hrs by Western blot analysis relative to control; type: cell-based
[8] = target: T1, von Hippel-Lindau disease tumor suppressor/Bromodomain-containing protein 9 (Homo sapiens); experiment: PROTAC activity at VHL/BRD9 in human Ri-1 cells assessed as remaining BRD9 protein level at 100 nM incubated for 2 hrs by Western blot analysis relative to control; type: cell-based; method in brief: as §1
[9] = target: Von Hippel-Lindau disease tumor suppressor/Elongin B/Elongin C (Homo sapiens) (UniProt P40337+Q15370+Q15369); experiment: Co-operative binding affinity to 6His-tagged human VHL/ElonginC/ElonginB expressed in Escherichia coli BL21 (DE3) cells assessed as maximal intensity in the presence of BRD9-BD as complex with compound incubated for 1 hrs by AlphaLISA proximity assay
[10] = target: T2, von Hippel-Lindau disease tumor suppressor/Bromodomain-containing protein 7 (Homo sapiens); experiment: PROTAC activity at VHL/BRD7 in human Ri-1 cells assessed as remaining BRD7 protein level at 1 nM incubated for 8 hrs by Western blot analysis relative to control; type: cell-based
[11] = target: T2, von Hippel-Lindau disease tumor suppressor/Bromodomain-containing protein 7 (Homo sapiens); experiment: PROTAC activity at VHL/HiBiT-tagged BRD7 expressed in HEK293 assessed as BRD7 ubiquitination at 1 uM measured upto 60 mins by NanoBRET assay; type: cell-based
[12] = target: T2, von Hippel-Lindau disease tumor suppressor/Bromodomain-containing protein 7 (Homo sapiens); experiment: PROTAC activity at VHL/BRD7 in human Ri-1 cells assessed as remaining BRD7 protein level at 10 nM incubated for 2 hrs by Western blot analysis relative to control; type: cell-based
[13] = target: T1, von Hippel-Lindau disease tumor suppressor/Bromodomain-containing protein 9 (Homo sapiens); experiment: PROTAC activity at VHL/BRD9 in human Ri-1 cells assessed as BRD9 protein degradation in the presence of MG132 by Western blot analysis; type: cell-based; method in brief: as §1
[14] = target: T2, von Hippel-Lindau disease tumor suppressor/Bromodomain-containing protein 7 (Homo sapiens); experiment: PROTAC activity at VHL/BRD7 in human Ri-1 cells assessed as remaining BRD7 protein level at 100 nM incubated for 1 hrs by Western blot analysis relative to control; type: cell-based; method in brief: as §1
[15] = target: T1, von Hippel-Lindau disease tumor suppressor/Bromodomain-containing protein 9 (Homo sapiens); experiment: PROTAC activity at VHL/BRD9 in human Ri-1 cells assessed as BRD9 protein degradation at 100 nM pre-incubated for 30 mins with VH298 followed by compound addition and measured after 4 hrs by Western blot analysis; type: cell-based
[16] = target: T2, von Hippel-Lindau disease tumor suppressor/Bromodomain-containing protein 7 (Homo sapiens); experiment: PROTAC activity at VHL/BRD7 in human Ri-1 cells assessed as remaining BRD7 protein level at 100 nM incubated for 8 hrs by Western blot analysis relative to control; type: cell-based; method in brief: as §1
[17] = target: T1, von Hippel-Lindau disease tumor suppressor/Bromodomain-containing protein 9 (Homo sapiens); experiment: PROTAC activity at VHL/BRD9 in human Ri-1 cells assessed as remaining BRD9 protein level at 100 nM incubated for 30 mins by Western blot analysis relative to control; type: cell-based; method in brief: as §1
[18] = target: T1, von Hippel-Lindau disease tumor suppressor/Bromodomain-containing protein 9 (Homo sapiens); experiment: PROTAC activity at VHL/BRD9 in human Ri-1 cells assessed as BRD9 protein degradation in the presence of MLN4924 by Western blot analysis; type: cell-based; method in brief: as §1
[19] = target: T2, von Hippel-Lindau disease tumor suppressor/Bromodomain-containing protein 7 (Homo sapiens); experiment: PROTAC activity at VHL/BRD7 in human Ri-1 cells assessed as remaining BRD7 protein level at 100 nM incubated for 30 mins by Western blot analysis relative to control; type: cell-based; method in brief: as §1
[20] = target: T2, von Hippel-Lindau disease tumor suppressor/Bromodomain-containing protein 7 (Homo sapiens); experiment: PROTAC activity at VHL/BRD7 in human Ri-1 cells assessed as remaining BRD7 protein level at 100 nM incubated for 48 hrs by Western blot analysis relative to control; type: cell-based; method in brief: as §1
[21] = target: T1, von Hippel-Lindau disease tumor suppressor/Bromodomain-containing protein 9 (Homo sapiens); experiment: PROTAC activity at VHL/BRD9 in human Ri-1 cells assessed as remaining BRD9 protein level at 10 nM incubated for 48 hrs by Western blot analysis relative to control; type: cell-based; method in brief: as §1
[22] = target: T2, von Hippel-Lindau disease tumor suppressor/Bromodomain-containing protein 7 (Homo sapiens); experiment: PROTAC activity at VHL/BRD7 in human Ri-1 cells assessed as remaining BRD7 protein level at 10 nM incubated for 30 mins by Western blot analysis relative to control; type: cell-based
[23] = target: T2, von Hippel-Lindau disease tumor suppressor/Bromodomain-containing protein 7 (Homo sapiens); experiment: PROTAC activity at VHL/BRD7 in human Ri-1 cells assessed as maximal degradation by Western blot analysis relative to control; type: cell-based
[24] = Kinetic aqueous solubility of the compound by laser nephelometry; type: physicochemical; settings: read-out: Kinetic_solubility
Method in brief: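 Laser nephelometry. DMSO stocks serially diluted from 10 mM to 0.5 mM, then mixed into water to give final 250–12 µM with 2.5% final DMSO. Triplicate aliquots read immediately.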

[25] = target: T1, von Hippel-Lindau disease tumor suppressor/Bromodomain-containing protein 9 (Homo sapiens); experiment: PROTAC activity at VHL/BRD9 in human Ri-1 cells assessed as remaining BRD9 protein level at 10 nM incubated for 30 mins by Western blot analysis relative to control; type: cell-based; method in brief: as §1
[26] = target: T2, von Hippel-Lindau disease tumor suppressor/Bromodomain-containing protein 7 (Homo sapiens); experiment: PROTAC activity at VHL/BRD7 in human Ri-1 cells assessed as BRD7 protein degradation at 100 nM incubated for 4 hrs by MS proteomics analysis; type: cell-based
[27] = target: T1, von Hippel-Lindau disease tumor suppressor/Bromodomain-containing protein 9 (Homo sapiens); experiment: PROTAC activity at VHL/BRD9 in human Ri-1 cells assessed as remaining BRD9 protein level at 10 nM incubated for 8 hrs by Western blot analysis relative to control; type: cell-based; method in brief: as §1
[28] = target: T1, von Hippel-Lindau disease tumor suppressor/Bromodomain-containing protein 9 (Homo sapiens); experiment: PROTAC activity at VHL/BRD9 in human Ri-1 cells assessed as remaining BRD9 protein level at 0.1 nM incubated for 8 hrs by Western blot analysis relative to control; type: cell-based; method in brief: as §1

T2 sequence (P40337 whole entry, looked up): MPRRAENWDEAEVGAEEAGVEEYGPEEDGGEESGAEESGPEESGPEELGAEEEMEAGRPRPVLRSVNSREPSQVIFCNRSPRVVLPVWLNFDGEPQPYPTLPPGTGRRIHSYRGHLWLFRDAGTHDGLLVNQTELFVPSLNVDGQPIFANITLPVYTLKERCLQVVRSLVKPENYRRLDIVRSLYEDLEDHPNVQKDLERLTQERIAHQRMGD
T2 sequence (Q9NPI1 whole entry, looked up): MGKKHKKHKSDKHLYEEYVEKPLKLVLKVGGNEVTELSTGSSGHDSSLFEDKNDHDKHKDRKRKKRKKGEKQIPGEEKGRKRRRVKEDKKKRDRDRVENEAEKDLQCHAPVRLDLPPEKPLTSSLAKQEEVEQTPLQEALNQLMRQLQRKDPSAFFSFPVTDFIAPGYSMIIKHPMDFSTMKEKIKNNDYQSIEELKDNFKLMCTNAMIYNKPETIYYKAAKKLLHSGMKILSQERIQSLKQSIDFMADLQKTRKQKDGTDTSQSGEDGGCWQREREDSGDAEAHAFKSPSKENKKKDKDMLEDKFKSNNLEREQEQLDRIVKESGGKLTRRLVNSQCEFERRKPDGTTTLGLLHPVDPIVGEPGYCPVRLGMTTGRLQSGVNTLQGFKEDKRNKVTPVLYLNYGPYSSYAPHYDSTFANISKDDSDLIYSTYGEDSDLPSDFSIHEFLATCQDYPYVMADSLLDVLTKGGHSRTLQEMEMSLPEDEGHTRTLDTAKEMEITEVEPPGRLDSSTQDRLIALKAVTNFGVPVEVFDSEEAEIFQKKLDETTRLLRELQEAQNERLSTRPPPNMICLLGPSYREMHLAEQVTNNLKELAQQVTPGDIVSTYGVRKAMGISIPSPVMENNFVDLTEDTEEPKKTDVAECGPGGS
T1 sequence (P40337 whole entry, looked up): as the sequence (P40337 whole entry, looked up) above
T1 sequence (Q9H8M2 whole entry, looked up): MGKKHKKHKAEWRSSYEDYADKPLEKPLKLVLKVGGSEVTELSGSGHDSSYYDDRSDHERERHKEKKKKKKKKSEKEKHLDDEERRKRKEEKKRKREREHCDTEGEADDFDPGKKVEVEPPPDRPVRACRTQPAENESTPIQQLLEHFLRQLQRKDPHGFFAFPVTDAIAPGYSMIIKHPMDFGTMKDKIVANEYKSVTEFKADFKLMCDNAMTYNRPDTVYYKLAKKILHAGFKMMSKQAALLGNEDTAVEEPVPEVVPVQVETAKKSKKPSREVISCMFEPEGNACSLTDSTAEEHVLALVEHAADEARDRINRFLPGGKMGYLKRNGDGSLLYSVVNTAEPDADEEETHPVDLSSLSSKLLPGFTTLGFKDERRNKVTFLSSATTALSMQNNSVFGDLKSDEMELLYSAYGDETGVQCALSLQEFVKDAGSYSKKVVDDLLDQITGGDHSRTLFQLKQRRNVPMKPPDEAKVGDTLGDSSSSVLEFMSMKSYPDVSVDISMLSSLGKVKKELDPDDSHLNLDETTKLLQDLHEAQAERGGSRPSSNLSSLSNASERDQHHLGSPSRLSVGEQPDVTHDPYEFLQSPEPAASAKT
Sequence of Von Hippel-Lindau disease tumor suppressor/Elongin B/Elongin C (Homo sapiens) (P40337 whole entry, looked up): as the sequence (P40337 whole entry, looked up) above
Sequence of Von Hippel-Lindau disease tumor suppressor/Elongin B/Elongin C (Homo sapiens) (Q15369 whole entry, looked up): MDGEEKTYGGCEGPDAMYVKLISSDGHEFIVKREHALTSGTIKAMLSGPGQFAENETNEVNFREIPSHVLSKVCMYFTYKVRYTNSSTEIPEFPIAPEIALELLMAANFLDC
Sequence of Von Hippel-Lindau disease tumor suppressor/Elongin B/Elongin C (Homo sapiens) (Q15370 whole entry, looked up): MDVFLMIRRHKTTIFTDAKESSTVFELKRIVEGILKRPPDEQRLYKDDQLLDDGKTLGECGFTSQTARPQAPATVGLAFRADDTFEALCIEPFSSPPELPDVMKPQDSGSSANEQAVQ

Activity [1]: 2%
Activity [2]: 2%
Activity [3]: 64%
Activity [4]: 42%
Activity [5]: Active
Activity [6]: 52%
Activity [7]: 70%
Activity [8]: 21%
Activity [9]: 1.47 10^6No_unit
Activity [10]: 100%
Activity [11]: Active
Activity [12]: 52%
Activity [13]: inactive
Activity [14]: 31%
Activity [15]: inactive
Activity [16]: 5%
Activity [17]: 48%
Activity [18]: inactive
Activity [19]: 40%
Activity [20]: 3%
Activity [21]: 2%
Activity [22]: 70%
Emax [23]: > 90%
solubility kinetic [24]: ≤ 100 µM
Activity [25]: 50%
Activity [26]: Active
Activity [27]: 14%
Activity [28]: 80%
SMILES: COc1cc(-c2cn(C)c(=O)c3cnccc23)cc(OC)c1CN1CCN(CCCCCOc2cc(-c3scnc3C)ccc2CNC(=O)[C@@H]2C[C@@H](O)CN2C(=O)[C@@H](NC(=O)C2(F)CC2)C(C)(C)C)CC1
